In ChEMBL document CHEMBL5653613 (Mol Cancer Ther, 2013):
Active and inactive are the calls of the source. No cut-off for these calls is given here.

Legend:
[1] = tested on: T47D; test: Cytotoxicity against human T47D cells at 1 to 2.5 umol/L incubated for 72 hrs by MTS assay; type: functional, cell-based; settings: dose 1-2.5 µmol/L
[2] = tested on: MCF7; test: Cytotoxicity against human MCF7 cells at 1 to 2.5 umol/L incubated for 72 hrs by MTS assay; type: functional, cell-based; settings: dose 1-2.5 µmol/L
[3] = tested on: MCF7; test: Induction of apoptosis in human MCF7 cells assessed as viable cells at 5 umol/L incubated for 3 days by Annexin V/PI staining based flow cytometry (reference value: 98.1 %); type: functional; settings: MCF7, 72 h, dose 5 µmol/L, time 3 day, read-out: Activity
[4] = tested on: MCF7; test: Induction of apoptosis in human MCF7 cells assessed as early cells at 5 umol/L incubated for 3 days by Annexin V/PI staining based flow cytometry (reference value: 0.1 %); type: functional; settings: dose 5 µmol/L; time 3 day; at 5 µM
[5] = tested on: MCF7; test: Induction of apoptosis in human MCF7 cells assessed as necrotic cells at 5 umol/L incubated for 3 days by Annexin V/PI staining based flow cytometry (reference value: 0.4 %); type: functional; settings: dose 5 µmol/L; time 3 day; at 5 µM
[6] = tested on: T47D; test: Induction of apoptosis in human T47D cells assessed as early cells at 5 umol/L incubated for 3 days by Annexin V/PI staining based flow cytometry (reference value: 0.8 %); type: functional; settings: dose 5 µmol/L; time 3 day; at 5 µM
[7] = tested on: ZR-75-1; test: Induction of apoptosis in human ZR-75-1 cells assessed as viable cells at 5 umol/L incubated for 3 days by Annexin V/PI staining based flow cytometry (reference value: 95 %); type: functional; settings: ZR-75-1, 72 h, dose 5 µmol/L, time 3 day, read-out: Activity
[8] = tested on: ZR-75-1; test: Induction of apoptosis in human ZR-75-1 cells assessed as early cells at 5 umol/L incubated for 3 days by Annexin V/PI staining based flow cytometry (reference value: 0.5 %); type: functional; settings: dose 5 µmol/L; time 3 day; at 5 µM
[9] = tested on: ZR-75-1; test: Induction of apoptosis in human ZR-75-1 cells assessed as late cells at 5 umol/L incubated for 3 days by Annexin V/PI staining based flow cytometry (reference value: 3.8 %); type: functional; settings: dose 5 µmol/L; time 3 day; at 5 µM
[10] = tested on: T47D; test: Induction of polyploidy in human T47D cells at 1 umol/L incubated for 72 hrs by microscopic analysis relative to control; type: functional; settings: dose 1 µmol/L, at 1 µM
How it was run: (§1)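 Cells stained with Hema-3 and photographed under a light microscope with CCD camera. Polyploid cells scored as percent of the population.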

[11] = tested on: ZR-75-1; test: Induction of polyploidy in human ZR-75-1 cells at 5 umol/L incubated for 72 hrs by microscopic analysis relative to control; type: functional; settings: dose 5 µmol/L, at 5 µM; how it was run: as §1
[12] = tested on: T47D; test: Induction of polyploidy in human T47D cells at 10 umol/L incubated for 72 hrs by microscopic analysis relative to control; type: functional; settings: dose 10 µmol/L, at 10 µM; how it was run: as §1
[13] = tested on: MCF7; test: Induction of polyploidy in human MCF7 cells at 5 umol/L by microscopic analysis; type: functional, cell-based; settings: dose 5.0 µmol/L, time 72.0 hrs, TDE = time-dependent effect
[14] = tested on: T47D; test: Inhibition of cell proliferation of human T47D cells with RON-/- at 5 umol/L incubated for 72 hrs followed by media replacement without compound measured upto 10 days by microscopic analysis; type: functional, cell-based; settings: dose 5.0 µmol/L
[15] = tested on: MCF7; test: Induction of polyploidy in human MCF7 cells assessed as cells with 4N chromosome contents at 5 uM incubated for 24 hrs by PI staining based flow cytometry (reference value: 36); type: functional
[16] = tested on: MCF7; test: Induction of polyploidy in human MCF7 cells assessed as cells with 2N chromosome contents at 5 uM incubated for 48 hrs by PI staining based flow cytometry (reference value: 52); type: functional
[17] = tested on: MCF7; test: Induction of polyploidy in human MCF7 cells assessed as cells with 16N chromosome contents at 5 uM incubated for 48 hrs by PI staining based flow cytometry (reference value: 0); type: functional
[18] = tested on: MCF7; test: Induction of polyploidy in human MCF7 cells assessed as cells with 16N chromosome contents at 5 uM incubated for 72 hrs by PI staining based flow cytometry (reference value: 0); type: functional
[19] = tested on: T47D; test: Induction of polyploidy in human T47D cells assessed as cells with 2N chromosome contents at 5 uM incubated for 24 hrs by PI staining based flow cytometry (reference value: 48); type: functional
[20] = tested on: T47D; test: Induction of polyploidy in human T47D cells assessed as cells with 2N chromosome contents at 5 uM incubated for 48 hrs by PI staining based flow cytometry (reference value: 48); type: functional
[21] = tested on: T47D; test: Induction of polyploidy in human T47D cells assessed as cells with 2N chromosome contents at 5 uM incubated for 72 hrs by PI staining based flow cytometry (reference value: 48); type: functional
[22] = tested on: T47D; test: Induction of polyploidy in human T47D cells assessed as cells with 16N chromosome contents at 5 uM incubated for 72 hrs by PI staining based flow cytometry (reference value: 0); type: functional
[23] = tested on: ZR-75-1; test: Induction of polyploidy in human ZR-75-1 cells assessed as cells with 2N chromosome contents at 5 uM incubated for 48 hrs by PI staining based flow cytometry (reference value: 48); type: functional
[24] = tested on: ZR-75-1; test: Induction of polyploidy in human ZR-75-1 cells assessed as cells with 8N chromosome contents at 5 uM incubated for 72 hrs by PI staining based flow cytometry (reference value: 0); type: functional
[25] = tested on: T47D; test: Disruption of microtubule dynamics in human T47D cells assessed as lack of metaphase equatorial alignment at 5 umol/L incubated for 24 hrs by immunofluorescence staining based analysis; type: functional, cell-based; settings: dose 5.0 µmol/L
How it was run: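 T-47D cells (1 × 10^6/dish) in RPMI-1640 with 5% FBS were treated with or without 5 µmol/L for 24, 48 and 72 h. Cells were fixed in cold acetone and stained with mouse anti-α-tubulin or anti-γ-tubulin, then an FITC anti-mouse IgG secondary, plus DAPI. Fluorescence microscopy, 200× magnification.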

[26] = tested on: T47D; test: Induction of cell cycle arrest at metaphase in human T47D cells assessed as disorganization of multipolar mitotic spindles at 5 umol/L preincubated for 24 hrs followed by extensive compound washout and subsequent culturing in compound-free media measured upto 3 days by immunofluorescence staining based analysis; type: functional; settings: dose 5.0 µmol/L
[27] = tested on: T47D; test: Downregulation of histone H3 expression in human T47D cells at 5 umol/L incubated upto 72 hrs by Western blot analysis; type: functional, cell-based; settings: dose 5.0 µmol/L
How it was run: (§2)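 Cells were treated with 5 µmol/L for 0, 24, 48 and 72 h. Lysates were immunoblotted for AURK-B, phospho-Ser10 histone H3 and total histone H3, with β-actin reprobe as the loading control. Detection by enhanced chemiluminescence.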

[28] = tested on: ZR-75-1; test: Downregulation of histone H3 expression in human ZR-75-1 cells at 5 umol/L incubated upto 72 hrs by Western blot analysis; type: functional, cell-based; settings: dose 5.0 µmol/L; how it was run: as §2
[29] = tested on: MCF7; test: Downregulation of histone H3 expression in human MCF7 cells at 5 umol/L incubated upto 72 hrs by Western blot analysis; type: functional, cell-based; settings: dose 5.0 µmol/L; how it was run: as §2
[30] = (§3) Effect on paclitaxel resistance in human T47D cells with compound-induced polyploidy assessed as change in paclitaxel-induced cytotoxicity by measuring increase in paclitaxel IC50 at 5 umol/L preincubated for 72 hrs followed by compound washout and subsequent paclitaxel treatment for 72 hrs by MTS assay; type: functional, cell-based
[31] = as §3, with “methotrexate” for “paclitaxel”, “ZR-75-1” for “T47D”, “methotrexate-induced” for “paclitaxel-induced”; type: functional, cell-based
How it was run: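 Cells were first given the inducing compound for 72 h in 100-mm dishes. Polyploid cells were collected, washed and replated at 5,000 cells/well, with untreated cells at the same density as control. Methotrexate was added over a concentration range for 72 h, in triplicate. Viability was read by MTS assay and the IC50 calculated; 1 of 3 experiments shown.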

[32] = tested on: T-47D (Homo sapiens); test: Disruption of microtubule dynamics in human T-47D cells at 5 umol/L incubated upto 72 hrs by immunofluorescence staining based analysis; settings: dose 5.0 µmol/L

SMILES: CCOc1ccn(-c2ccc(F)cc2)c(=O)c1C(=O)Nc1ccc(Oc2ccnc(N)c2Cl)c(F)c1 [BMS-777607]
- Activity [1]: inactive
- Activity [2]: inactive
- viability at 5 µM [3]: 97.3%
- Activity [4]: 0.2%
- Activity [5]: 0.5%
- Activity [6]: 2.2%
- viability at 5 µM [7]: 88.5%
- Activity [8]: 2.3%
- Activity [9]: 7.4%
- Activity [10]: 14%
- Activity [11]: 82%
- Activity [12]: 86%
- Activity [13]: Tde
- inhibition [14]: inactive
- Activity [15]: 45.5
- Activity [16]: 12
- Activity [17]: 0
- Activity [18]: 0
- Activity [19]: 7.5
- Activity [20]: 7.4
- Activity [21]: 7.5
- Activity [22]: 18.5
- Activity [23]: 4.5
- Activity [24]: 20
- Activity [25]: Active
- Activity [26]: Active
- Activity [27]: inactive
- Activity [28]: inactive
- Activity [29]: inactive
- IC50 [30]: 31.6 nM
- IC50 [31]: 430 nM
- Activity [32]: Active
